According to the RNAGym collection of RNA variant scans (doi:10.1038/s41586-018-0170-7):

B1: tRNA (parent)
chain: GUUCCGUUGGCGUAAUGGUAACGCGUCUCCCUCCUAAGGAGAAGACUGCGGGUUCGAGUCCCGUACGGAACG

Variants of: B1
Test: yeast fitness, log relative to wild type (ln ratio); higher = fitter; tRNA-Arg(CCU), competitive growth, 37 C, 1 M NaCl
In short: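 Fitness is the natural log of a genotype's generation count divided by that of the wild type. A combinatorial library of tRNA-Arg(CCU) variants sat on a HIS3 centromeric plasmid in BY4742 lacking the chromosomal gene, from two independent transformations. Pools grew 4 generations in SC-HIS at 30 °C, then ~6.5 generations (~26.5 h) in SC-HIS 1M NaCl at 37 °C, with three outputs per input. Generations came from OD-scaled log2 output/input frequency, inverse-variance weighted across replicates, with variants counted by 125 bp paired-end Illumina sequencing.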

Variant	yeast fitness (ln)
U2C A43C C66U A69G A70G C71U	-0.23
G1A A43C C46U C66U A70G C71U	-0.192
G1A G6U A43C A70U C71U	-0.303
U2G G6A A43C C46U C66A A69G A70U C71U	-0.381
U2C A43C C46U A70U C71U	-0.0761
U2C C27U A43C C46U A69G A70U C71U	-0.307
G6A C66A A69G A70G C71U	-0.163
G1A C27U A43C C46U A70U	-0.203
G1A G6A C46U C66U A69G A70U	-0.0453
C27U A43C C46U C71U	-0.0385
U2C C27U A43C C66U A70U C71U	-0.343
U2G G6U A43C C46U C66A A69G A70U	-0.0302
G1A G6A A70G	-0.156
U2G C27U A43C C66A A70G	-0.179
U2C C27U A43C A69G A70U C71U	-0.266
U2C G6A C46U C66A A70U C71U	-0.0695
U2C A43C C46U C66U A69G A70U	-0.191
G1A U2G C46U A70U C71U	0.00364
G1A A43C C46U A70U	-0.0611
U2G G6U C27U A43C C66U A69G A70G	-0.39
U2G G6A A43C C66A A70U C71U	-0.33

Variant	yeast fitness (ln)
G1A G6U C66U A69G A70G C71U	-0.273
U2G G6U C27U A43C C46U C66A A70U	-0.017
G1A U2C G6U C46U A69G A70G	-0.0666
G1A U2G G6A C46U A69G A70U C71U	-0.259
G1A U2G G6U C27U A70U	-0.265
G6A C27U C66U A70U C71U	-0.312
U2G G6A C46U A69G A70G C71U	-0.154
A69G	-0.00462
G1A G6U C27U A43C A70G C71U	-0.426
G1A U2G C27U A43C C66A A70U	-0.195
A43C A70U C71U	-0.0836
U2G C46U A69G A70G	-0.131
G1A U2G G6A C46U C66U A70U C71U	-0.00784
U2C G6A C27U C46U C66A A70G	-0.0252
U2G C27U A43C C46U C71U	-0.0621
G1A U2C G6A C46U C66U A70U C71U	-0.0901
G1A U2G C46U C66U A69G A70U	-0.128
G1A G6A C46U A70U C71U	-0.0983
G1A G6U C46U C66A A69G A70U C71U	-0.341
U2C G6A C46U C66U A70U C71U	-0.183
G1A G6U C27U A43C A70U C71U	-0.341

Variant	yeast fitness (ln)
G1A U2C G6U C27U C66U A70G C71U	-0.496
G1A U2G G6U C27U C46U A69G A70U C71U	-0.43
G1A U2C G6A C27U C46U A70G C71U	-0.0986
G6A C27U C71U	-0.204
U2C A43C A69G	-0.0815
U2C G6A C27U C66U A69G A70U C71U	-0.386
G1A U2G A43C C66U A70U	-0.185
G1A G6A C27U C46U A69G A70G	-0.224
G1A U2C G6A	0.00615
G1A G6U C27U C46U A70U C71U	-0.278
U2G G6U C27U C46U C66A A69G C71U	-0.293
U2G C27U C66U A69G A70U C71U	-0.433
G1A U2G G6A A43C C46U A69G A70G C71U	-0.303
C27U A43C C66U A69G A70G	-0.255
U2C G6A A43C A70U C71U	-0.126
G1A G6U C27U A43C C46U C66A A69G C71U	-0.671
G1A U2G G6A C27U C46U C66U C71U	-0.196
G6A A69G	-0.0982
U2G G6A A43C A69G A70U C71U	-0.364
U2G G6A C27U A43C C46U A70G C71U	-0.201
U2G G6A C27U C66A A70G C71U	-0.149

Variant	yeast fitness (ln)
A43C C66A A70U C71U	-0.268
G1A U2C C46U A70U C71U	-0.0299
C27U A43C C46U C66U A70U C71U	-0.333
G1A C27U A43C A69G	-0.138
U2G G6U C27U C66U A70U C71U	-0.343
G1A G6U C66A A70U	-0.0574
G6U A43C C66A C71U	-0.177
U2G G6A C46U C66A A70G	-0.056
G1A G6A A43C A69G A70G C71U	-0.248
G1A U2C G6U C27U A43C C46U C66U A69G A70G C71U	-0.316
U2C G6A A43C C66U A70G C71U	-0.0302
G1A G6A C46U C66U A69G A70G C71U	-0.0914
U2C G6U C27U A43C A69G A70U C71U	-0.513
G1A C27U C46U C66A A70U C71U	-0.208
G1A G6U C46U C66A A69G A70G C71U	-0.162
G6A C27U A43C A69G C71U	-0.353
C27U A43C C66A A70U	-0.0654
G1A G6U C27U A43C C46U A70U	-0.346
G1A C27U A43C C46U C66A A69G A70G C71U	-0.305
U2C C27U C46U C66U A70U	-0.0783
